Experimental findings from ChEMBL document CHEMBL1140127, “Enantiomeric propanolamines as selective N-methyl-D-aspartate 2B receptor antagonists” (J Med Chem, 2008) are described below.

The test system of series [1] is Rattus norvegicus. Kind of series: Anticonvulsant activity in Sprague-Dawley rat assessed as inhibition of electroshock-induced tonic hind limb extension at 100 mg/kg, ip administered 30 mins before electroshock. Type of series: functional, organism-based. The arrangement: dose 100 mg/kg. As to conditions: Hindlimb. In short, it runs like this: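 Male Sprague–Dawley rats, 100–125 g, with 1% lidocaine dropped into each conjunctiva before maximal electroshock. Compound given ip in DMSO 30 min before the stimulus. Tested on three consecutive days: untreated on days 1 and 3, compound on day 2. Duration of tonic hind limb extension scored visually. Vehicle served as negative control and carbamazepine 60 mg/kg as positive control. ANOVA with Bonferroni post hoc test.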

The target in series [2] is Glutamate receptor 2 (Rattus norvegicus) (UniProt P19491). Kind of series: Inhibition of rat recombinant GluR2/GluR3 expressed in Xenopus oocytes assessed as inhibition of kainate-induced evoked current at 3 uM by two electrode voltage clamp method. Type of series: cell-based. Particulars: Oocyte. An outline of the steps: (§1)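 Xenopus oocytes injected with 5–10 ng rat receptor cRNA and kept in Barth's solution at 18 °C. Two-electrode voltage clamp at −40 mV and 23 °C, 2–7 days after injection, in 90 NaCl/1 KCl/10 HEPES/0.5 BaCl2 mM at pH 7.3 or 7.6. Agonists: 50 μM kainate for GluR3, GluR4 and GluR2/3; 3 nM domoate for GluR6; 100 μM AMPA for GluR6/KA1. Current expressed as % of control; paired t test.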

The next series concerns Brain. Kind of series: Drug level in rat brain at 30 mg/kg, ip by LC-MS/MS analysis. It is filed as ADME, organism-based. The arrangement: dose 30 mg/kg, route intraperitoneal. In short, it runs like this:
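Rats, n = 3 per dose, given 30 mg/kg ip in 2% dimethyl acetamide/98% 5% 2-hydroxypropyl cyclodextrin after overnight fasting. Brain weighed and homogenized on ice in 50 mM phosphate buffer. Homogenate extracted with 5 volumes of cold acetonitrile, then centrifuged. Parent compound quantified by LC-MS/MS in MRM mode against a standard curve.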

Series [3] concerns Rattus norvegicus. Kind of series: Effect on locomotor activity in Sprague-Dawley rat at 300 mg/kg, ip. Type of series: functional, organism-based. The arrangement: dose 300 mg/kg. An outline of the steps: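 Sprague–Dawley rats, 100–200 g, habituated to the room for ≥30 min. Basal activity recorded for 1 h in infrared photobeam activity chambers. Animals then dosed ip and returned to the chamber for 2 h; total horizontal activity recorded. Daily controls were vehicle (negative) and 0.3 mg/kg MK-801 ip in saline (positive). ANOVA with Dunnett's post hoc test.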

The target in series [4] is Sodium-dependent noradrenaline transporter (Homo sapiens, UniProt P23975). Kind of series: Binding affinity to norepinephrine transporter.
Series [5] concerns the target Glutamate receptor ionotropic, kainate 2 (Rattus norvegicus) (UniProt P42260). Kind of series: Inhibition of rat recombinant GluR6 expressed in Xenopus oocytes assessed as inhibition of domoate-induced evoked current at 3 uM by two electrode voltage clamp method. Particulars: Oocyte. It is filed as cell-based. An outline of the steps:
as §1
On the technique in general: In two-electrode clamp one electrode senses voltage and the other passes current.

Series [6] addresses T1, Adrenergic receptor alpha-1 (Rattus norvegicus, UniProt P15823+P23944+P43140).
T1 sequence (P15823 whole entry): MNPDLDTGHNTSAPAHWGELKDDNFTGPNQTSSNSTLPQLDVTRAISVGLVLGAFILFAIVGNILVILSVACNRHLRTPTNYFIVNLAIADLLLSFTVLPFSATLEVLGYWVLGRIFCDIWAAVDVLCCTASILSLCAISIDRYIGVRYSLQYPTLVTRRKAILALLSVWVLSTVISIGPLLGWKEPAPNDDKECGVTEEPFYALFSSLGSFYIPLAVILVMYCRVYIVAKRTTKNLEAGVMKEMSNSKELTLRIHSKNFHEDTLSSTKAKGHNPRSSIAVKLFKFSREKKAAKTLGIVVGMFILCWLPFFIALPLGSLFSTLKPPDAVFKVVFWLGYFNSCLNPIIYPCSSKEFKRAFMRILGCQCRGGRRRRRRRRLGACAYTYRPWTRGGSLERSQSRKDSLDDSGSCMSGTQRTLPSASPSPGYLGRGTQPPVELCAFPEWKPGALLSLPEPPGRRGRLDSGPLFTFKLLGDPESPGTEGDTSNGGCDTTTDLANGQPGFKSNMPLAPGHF
T1 sequence (P23944 whole entry): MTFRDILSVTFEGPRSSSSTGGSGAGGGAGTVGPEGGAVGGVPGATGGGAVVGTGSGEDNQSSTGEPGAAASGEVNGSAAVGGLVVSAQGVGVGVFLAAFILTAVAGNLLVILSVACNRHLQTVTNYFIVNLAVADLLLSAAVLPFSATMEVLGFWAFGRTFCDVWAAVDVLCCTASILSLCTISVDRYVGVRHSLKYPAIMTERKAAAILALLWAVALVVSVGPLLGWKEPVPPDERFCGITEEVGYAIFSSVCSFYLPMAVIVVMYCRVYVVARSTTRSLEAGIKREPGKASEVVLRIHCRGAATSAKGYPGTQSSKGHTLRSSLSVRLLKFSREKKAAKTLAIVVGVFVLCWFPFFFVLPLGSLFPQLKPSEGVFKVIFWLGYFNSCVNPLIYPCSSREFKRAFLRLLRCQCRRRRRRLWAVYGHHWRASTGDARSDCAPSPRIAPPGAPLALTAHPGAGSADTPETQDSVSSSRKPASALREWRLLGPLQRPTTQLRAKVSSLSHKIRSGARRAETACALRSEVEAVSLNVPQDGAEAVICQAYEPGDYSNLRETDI
T1 sequence (P43140 whole entry): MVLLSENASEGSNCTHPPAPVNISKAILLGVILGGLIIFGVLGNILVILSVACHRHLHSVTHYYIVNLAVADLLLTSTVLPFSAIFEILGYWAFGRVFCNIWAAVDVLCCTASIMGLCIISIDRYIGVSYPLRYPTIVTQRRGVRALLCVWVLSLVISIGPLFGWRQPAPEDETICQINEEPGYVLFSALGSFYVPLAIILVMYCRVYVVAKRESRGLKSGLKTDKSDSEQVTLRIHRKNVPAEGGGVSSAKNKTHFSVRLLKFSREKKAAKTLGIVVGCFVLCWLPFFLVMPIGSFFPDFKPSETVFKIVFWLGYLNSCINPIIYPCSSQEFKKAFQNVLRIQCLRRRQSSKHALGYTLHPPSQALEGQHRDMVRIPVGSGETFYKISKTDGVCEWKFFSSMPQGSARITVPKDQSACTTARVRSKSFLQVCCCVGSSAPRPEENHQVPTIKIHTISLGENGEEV
Kind of series: Displacement of [3H]prazosin from alpha1 adrenergic receptor in rat brain. Type of series: tissue-based. In short, it runs like this: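 Rat brain membranes; displacement of [3H]-prazosin at 4–6 concentrations, each point in duplicate. IC50 from displacement curves fitted by nonlinear least-squares regression.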

The nature of series [7]: Ratio of drug level in rat brain to plasma by LC-MS/MS analysis. It is filed as ADME. An outline of the steps: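 Rats (n = 3 per dose) received a 4 mg/kg single iv bolus via the tail vein or 30 mg/kg ip, in 2% dimethyl acetamide/98% 5% 2-hydroxypropyl cyclodextrin, after an overnight fast. Plasma was taken at 5–240 min. Brain was homogenized in 50 mM phosphate buffer. Samples were extracted with 5 volumes of cold acetonitrile and read by LC-MS/MS (MRM) against a standard curve.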

A further series is filed under the species Mus musculus. Kind of series: Inhibition of mouse NR2B(deltaATD) mutant receptor.
A short description of series [8]: Protein binding in human plasma. It is filed as ADME, cell-free. As to conditions: read-out: PPB (converted).

The structures appear in SMILES notation. Active and inactive are the calls of the source. The calls are words filed in the database; no cut-off is given here.

Chain of Sodium-dependent noradrenaline transporter (P23975 whole entry): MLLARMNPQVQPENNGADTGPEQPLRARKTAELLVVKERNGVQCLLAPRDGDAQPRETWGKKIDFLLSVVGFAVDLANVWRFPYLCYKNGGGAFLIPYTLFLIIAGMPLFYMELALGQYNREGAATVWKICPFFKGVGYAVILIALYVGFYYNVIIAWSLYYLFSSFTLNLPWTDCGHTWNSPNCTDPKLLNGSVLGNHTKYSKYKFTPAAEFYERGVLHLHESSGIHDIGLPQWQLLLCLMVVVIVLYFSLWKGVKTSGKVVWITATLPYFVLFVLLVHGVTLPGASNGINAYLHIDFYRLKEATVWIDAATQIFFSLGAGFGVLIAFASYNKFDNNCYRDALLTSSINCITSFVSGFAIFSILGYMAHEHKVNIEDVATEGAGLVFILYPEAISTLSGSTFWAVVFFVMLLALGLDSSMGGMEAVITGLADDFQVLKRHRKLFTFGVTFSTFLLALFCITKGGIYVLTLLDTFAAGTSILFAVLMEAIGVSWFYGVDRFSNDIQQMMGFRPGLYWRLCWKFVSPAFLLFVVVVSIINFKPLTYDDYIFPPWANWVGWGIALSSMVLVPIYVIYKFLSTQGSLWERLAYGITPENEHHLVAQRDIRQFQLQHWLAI
Chain of Glutamate receptor 2 (Rattus norvegicus) (P19491 whole entry): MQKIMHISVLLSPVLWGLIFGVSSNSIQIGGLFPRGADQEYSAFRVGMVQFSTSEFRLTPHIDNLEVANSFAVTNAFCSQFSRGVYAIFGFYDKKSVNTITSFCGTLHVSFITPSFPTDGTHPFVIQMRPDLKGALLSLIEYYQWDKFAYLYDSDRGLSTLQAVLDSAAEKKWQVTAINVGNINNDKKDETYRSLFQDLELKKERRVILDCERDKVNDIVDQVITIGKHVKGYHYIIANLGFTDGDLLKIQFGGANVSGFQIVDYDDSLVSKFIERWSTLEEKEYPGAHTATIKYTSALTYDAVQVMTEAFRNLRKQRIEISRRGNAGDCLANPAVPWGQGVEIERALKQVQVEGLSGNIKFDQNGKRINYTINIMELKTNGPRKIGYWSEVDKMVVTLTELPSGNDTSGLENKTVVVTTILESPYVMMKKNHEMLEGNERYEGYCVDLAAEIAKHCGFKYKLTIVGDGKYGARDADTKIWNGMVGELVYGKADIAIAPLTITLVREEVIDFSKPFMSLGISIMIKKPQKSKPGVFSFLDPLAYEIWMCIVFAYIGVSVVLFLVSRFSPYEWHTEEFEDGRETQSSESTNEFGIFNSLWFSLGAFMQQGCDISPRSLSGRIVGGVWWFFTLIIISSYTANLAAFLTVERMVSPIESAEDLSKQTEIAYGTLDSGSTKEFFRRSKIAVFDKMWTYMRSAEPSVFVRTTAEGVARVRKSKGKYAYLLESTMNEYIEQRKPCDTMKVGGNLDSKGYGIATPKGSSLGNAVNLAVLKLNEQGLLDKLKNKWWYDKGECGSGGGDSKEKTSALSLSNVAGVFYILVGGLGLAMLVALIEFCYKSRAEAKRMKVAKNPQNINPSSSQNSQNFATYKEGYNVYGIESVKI
Chain of Glutamate receptor ionotropic, kainate 2 (Rattus norvegicus) (P42260 whole entry): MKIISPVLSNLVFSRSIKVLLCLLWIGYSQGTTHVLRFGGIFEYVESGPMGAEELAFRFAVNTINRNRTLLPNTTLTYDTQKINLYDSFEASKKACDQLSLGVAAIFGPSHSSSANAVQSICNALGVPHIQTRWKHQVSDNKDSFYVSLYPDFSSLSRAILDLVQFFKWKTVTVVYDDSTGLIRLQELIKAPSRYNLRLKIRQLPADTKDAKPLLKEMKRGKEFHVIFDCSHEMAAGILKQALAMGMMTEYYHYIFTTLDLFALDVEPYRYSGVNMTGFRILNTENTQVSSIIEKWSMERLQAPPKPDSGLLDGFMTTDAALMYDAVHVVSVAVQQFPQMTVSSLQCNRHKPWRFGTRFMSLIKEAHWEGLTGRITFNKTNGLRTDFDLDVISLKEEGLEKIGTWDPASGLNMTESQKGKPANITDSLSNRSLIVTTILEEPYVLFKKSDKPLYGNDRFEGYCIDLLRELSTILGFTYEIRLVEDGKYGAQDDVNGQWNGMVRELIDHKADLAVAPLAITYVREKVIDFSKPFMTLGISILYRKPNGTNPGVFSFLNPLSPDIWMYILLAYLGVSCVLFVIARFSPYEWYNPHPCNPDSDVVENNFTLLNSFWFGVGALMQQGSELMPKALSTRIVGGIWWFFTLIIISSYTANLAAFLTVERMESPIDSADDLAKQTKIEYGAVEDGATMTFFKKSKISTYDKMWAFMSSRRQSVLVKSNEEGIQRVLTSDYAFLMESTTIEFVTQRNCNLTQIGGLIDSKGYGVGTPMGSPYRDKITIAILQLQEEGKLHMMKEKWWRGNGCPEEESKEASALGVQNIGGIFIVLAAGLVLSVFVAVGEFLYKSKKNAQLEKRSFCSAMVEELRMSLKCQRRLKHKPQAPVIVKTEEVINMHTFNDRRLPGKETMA

As to `CS(=O)(=O)Nc1ccc(OC[C@@H](O)CNCCc2ccc(Cl)c(Cl)c2)cc1`, the result in the series with Rattus norvegicus [1] was Active. Also, the result (in series [2]; in the series with Rattus norvegicus [3]; in series [5]; in the series listed under Mus musculus) was inactive. Further, the concentration in the series on Brain stood at 170 nM. Further, the IC50 in [4] was found to be 0.5 µM; in series [6], 2.4 µM. For the same compound, the Ratio in series [7] is reported as under 0.05. Further, the fraction unbound in series [8] is 0.02.

A word on the IC50: it is the concentration at which inhibition is half-maximal. Higher therefore signals a need for much substance.
